Bioassay records: PubChem BioAssay, Sanford-Burnham Center for Chemical Genomics
Most compounds without a hit are left out; they make up all but 3% or so of the library.
SENP8 block-1: blocks human SENP8 cleavage of Nedd8 substrate. Q96LD8. recombinant SENP8, Nedd8 substrate fluorescence. inhibition, % at 20 µM. 0.64% of 360,000 active; in the data active = inhibition mostly above about 40%, no sharp cut-off; inactive = mostly below about 27%
Target sequence (Q96LD8 whole entry, looked up): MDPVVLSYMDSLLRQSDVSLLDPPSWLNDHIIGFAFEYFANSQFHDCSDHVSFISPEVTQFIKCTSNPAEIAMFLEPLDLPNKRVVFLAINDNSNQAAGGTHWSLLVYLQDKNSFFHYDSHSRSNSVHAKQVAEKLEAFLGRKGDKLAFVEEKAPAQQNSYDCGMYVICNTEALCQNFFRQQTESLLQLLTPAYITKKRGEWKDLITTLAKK
SENP7 inh: inhibitors of human SENP7 protease; AID 434973; Q9BQF6; recombinant SENP7, Z-RLRGG-aminoluciferin luminescence, 40 min; inhibition, % at 5 µM; 1.5% of 330,000 active;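 active = inhibition above about 50% at the single test dose, limit read from the data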;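 note: plate controls were DMSO with enzyme for no effect and no enzyme buffer wells for full effect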
SENP6 inh: SENP6 protease inhibition | Q9GZR1 | Recombinant SENP6 catalytic domain, aminoluciferin luminescence | 1.8% of 330,000 active | inhibition, % at 10 µM;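 active = inhibition above about 50% at the single tested dose, limit read from the data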;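 note: plate controls were DMSO wells with enzyme for no effect and DMSO wells lacking enzyme for full effect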
UBC13 inh: blocks human UBC13 polyubiquitin chain formation; P61088; TR-FRET; inhibition, % at 20 µM; 0.47% of 330,000 active; AID 485273; in the data active = inhibition above about 45%, passing the limit was not always enough
Target sequence (P61088 whole entry, looked up): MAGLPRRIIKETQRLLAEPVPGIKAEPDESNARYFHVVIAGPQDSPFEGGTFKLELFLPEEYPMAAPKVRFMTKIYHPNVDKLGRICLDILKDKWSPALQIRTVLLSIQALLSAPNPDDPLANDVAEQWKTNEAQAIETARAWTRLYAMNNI
SENP8 block-2: SENP8 protease inhibition; Q96LD8; purified SENP8, Z-RLRGG-aminoluciferin cleavage, luminescence; inhibition, % at 10 µM; 1.2% of 330,000 active; AID 2540; in the data active = inhibition above about 50%
Apaf1 inhib: inhibitors of human Apaf-1 apoptosome; O14727; reconstituted apoptosome caspase-3 activity, DEVD-Rh110 fluorescence; inhibition, % at 20 µM; 0.71% of 330,000 active; active = inhibition of at least 40% at 20 µM;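 note: plate controls were DMSO wells for no effect and DEVD-CHO caspase inhibitor wells for full effect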
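Assay system: Apoptosome proteins | Medium: pH 7.5 Hepes buffer with CHAPS, BSA, DTT | Also added: Cytochrome c and DEVD-Rh110 substrate | Times: 30 min plus 50 min, RT | Detection: Rhodamine 110 fluorescence at Ex 480/Em 540 nm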
SENP8 conf: confirmation of human SENP8 protease inhibitors; purified SENP8, Nedd8-AMC/pro-Nedd8 cleavage fluorescence, 30 min; shares compounds with SENP8 block-1; inhibition, % at 25 µM; AID 624319; 15% of 1,400 active; in the data active = inhibition mostly above about 39%, no sharp cut-off; inactive = mostly below about 34%
Numbers without * were called inactive; . = no result shown.

SMILES	SENP8 block-1	SENP7 inh	SENP6 inh	UBC13 inh	SENP8 block-2	Apaf1 inhib	SENP8 conf
O=C(NCc1ccccc1)C1CCCN(c2ncnc3c2nc2n3CCCCC2)C1 (centres undefined)	1.2	-14.7	-13.2	4.6	-8.7	8.4	.
CC(C)NC(=O)c1cc(C2CCCCN2C(=O)c2ccccc2)on1 (centres undefined)	10.0	.	.	.	.	.	.
COc1ccc2[nH]cc(CCNC(=O)COc3ccc4ccc(=O)oc4c3)c2c1	42.2*	5.1	-10.1	4.3	11.2	-2.4	6.2
CC(C)[C@H](NC(=O)N1c2ccccc2NC(=O)[C@@H]1C(C)C)C(=O)N1CCC(C(=O)O)CC1	44.9*	3.5	8.1	0.5	5.7	5.8	-4.3
CCCCCNC(=O)C(c1cc2ccccc2o1)n1c(=O)c(-c2ccccc2)nc2ccccc21 (centres undefined)	-339.8	.	.	.	.	.	.
Cc1ccc(S(=O)c2ccc([N+](=O)[O-])c3nonc23)cc1 (centres undefined)	61.1*	.	.	.	.	.	43.1
COc1ccc(NC2CCCN(C(=O)CSc3ccccn3)C2)cc1OC (centres undefined)	27.9*	6.1	-7.2	-12.2	4.2	12.6	33.4
Cc1cc(NC(=O)CSc2nnc(C3COc4ccccc4O3)n2N)no1 (centres undefined)	42.7*	12.7	-12.7	-3.1	-0.6	11.9	8.8
COc1cccc(N2CCN(C(=O)c3oc4ccccc4c3NC(=O)Cc3ccc(OC)c(OC)c3)CC2)c1	1.3	6.3	-4.7	-2.2	-7.0	14.4	.
Fc1ccc(C2Nc3cccc4cccc(c34)N2)cc1	34.3	-3.5	14.5	-20.8	1.2	22.0	.
O=C(Nc1ccccn1)c1ccc(C(=O)c2ccccc2)cc1	8.6	45.4	49.7	10.1	19.1	8.7	.
COC(=O)c1ccc(OCC(O)CN2CCN(C(=O)c3ccco3)CC2)c(OC)c1 (centres undefined)	5.5	0.6	0.9	9.5	-0.4	2.0	.
O=C(N/N=C/c1ccc([N+](=O)[O-])o1)c1cc(-c2cccc(Br)c2)nc2ccccc12	41.2*	-6.2	0.3	-2.0	-5.4	25.9	17.7
COc1ccc(Br)cc1C(=O)N/N=C/c1ccc2c(c1)n(C)c(=O)n2C	-414.2	6.1	-4.9	35.3	2.7	-1.6	.
Cc1ccc(/C=N/n2nnnc2N)o1	42.5*	-3.8	8.4	4.1	6.3	-11.0	1.4
CCCOc1ccc(N2C(=O)CC(N(CCOC34CC5CC(CC(C5)C3)C4)C(C)=O)C2=O)cc1 (centres undefined)	10.2	-4.2	-26.7	-9.3	-2.4	19.0	.
Cc1nn(CC#N)c(=O)n1-c1ccc(C(C)C)cc1	40.6*	-11.6	-4.7	-8.0	-5.5	-3.4	16.8
CC(C)(CO)CN1CCC(n2nccc2NC(=O)C2CCCC2)CC1	-2.1	0.0	3.3	-0.4	-7.0	-19.7	.
Cc1ccc(NC(=O)c2ccc(CN3CCc4ccccc4C3)cc2)cc1	70.8*	11.8	21.5	1.0	6.5	48.1*	29.5
CC(C)C(=O)Nc1ccc2oc(-c3cc(F)c(F)cc3Cl)nc2c1	-273.4	-16.6	-6.6	6.3	-10.5	9.8	.
[O-]/C(=C(\C(=S)Nc1cccc2ccccc12)[n+]1ccccc1)c1ccc(OC(F)F)cc1	-201.8	.	.	.	.	.	.
COc1ccc(NC(=O)CN(C)C(=O)CCC2CCCC2)cc1	5.2	9.6	-7.5	-4.8	-1.3	9.8	.
Cc1cc(C(=O)N/N=C/c2cccnc2)c(C)o1	41.0*	6.0	-8.2	-0.4	1.1	2.7	12.3
CN(Cc1cn(-c2ccccc2)nc1-c1ccc(Cl)cc1)C(=O)CCC(=O)O	40.1*	-1.4	3.3	0.0	9.6	3.6	15.4
COC(=O)CCCC1=CC2=CC(=O)C(C)(OC(=O)c3cccs3)C(=O)C2=CN1CCN1CCOCC1 (centres undefined)	50.9*	6.5	18.7	-45.7	7.1	15.8	55.4*
SMILES	SENP8 block-1	SENP7 inh	SENP6 inh	UBC13 inh	SENP8 block-2	Apaf1 inhib	SENP8 conf
COc1ccc(C(O)c2nccn2C)cc1 (centres undefined)	8.5	-7.0	-17.7	0.1	-8.8	-3.6	.
CCC(CO)Oc1cc(NCc2ccc(O)cc2)c2ncn(C(C)C)c2c1 (centres undefined)	15.9	8.3	14.4	3.5	4.1	3.9	.
COc1cc(CC(=O)OCC(=O)Nc2cc([N+](=O)[O-])ccc2Cl)cc(OC)c1OC	40.1*	7.9	-5.8	3.9	-0.9	-5.1	8.0
COc1ccc(NC(=O)c2ccco2)cc1NC(=O)c1ccccc1F	6.4	-6.6	-14.2	5.1	-11.2	15.3	.
COc1ccc(-n2cc(-c3ccc(Cl)cc3)[nH]c2=S)cc1	-271.8	12.6	23.1	2.7	0.5	-14.4	.
CCN(CC)S(=O)(=O)c1ccc(N2CCN(c3cccc(OC)c3)CC2)c([N+](=O)[O-])c1	42.8*	7.8	-5.9	-11.4	-0.8	13.0	-3.5
C=Cn1ccnc1CC(O)c1ccc(OC)cc1 (centres undefined)	43.6*	8.2	-16.8	4.0	-7.9	-3.9	-6.4
CNCc1ccccc1OCc1ccccc1F	2.8	-9.7	7.3	-9.4	-4.7	-3.0	.
COc1cccc(N2CCN(c3ccc(S(=O)(=O)N4CCN(C)CC4)cc3[N+](=O)[O-])CC2)c1	24.5	7.5	11.2	4.7	-0.8	19.5	.
Cc1nonc1OC(C)CNc1ccc([N+](=O)[O-])cc1 (centres undefined)	46.1*	1.7	-2.0	0.2	4.1	0.7	24.0
Cc1cc(C(=O)N/N=C/c2ccc([N+](=O)[O-])o2)c(C)o1	42.2*	-5.7	1.4	-16.0	-4.0	16.5	37.1
CC(=O)N1CCN(C(=O)CCC(=O)O)CC1	54.2*	10.7	-23.5	-7.0	-0.8	-14.2	23.0
O=C(NCCc1ccccc1)c1cc(=O)c2ccccc2o1	13.0	-2.5	-1.6	8.7	1.5	-10.5	.
O=[N+]([O-])c1ccc(N/N=C/c2c[nH]c3ccccc23)cc1	52.1*	2.7	-4.0	-171.3	-17.8	25.4	4.0
CC(C)CCSc1cc(NCCO)c([N+](=O)[O-])c2nonc12	49.2*	-6.1	33.6	-24.4	-4.1	8.4	27.3
Cc1ccc(S(=O)(=O)N2CCCCC2)cc1C(=O)Nc1ccccn1	4.6	-5.4	3.0	1.3	-0.2	3.2	.
CC(Oc1ccc(F)cc1)C(=O)Nc1ccccc1C(=O)N1CCCCC1 (centres undefined)	-3.5	8.6	-1.7	10.5	4.4	-0.4	.
O=C(CSc1ccc(-c2ccncc2)nn1)N1CCCCC1	11.3	6.3	-6.4	-4.3	-5.1	-11.5	.
